Assay outcomes (PubChem BioAssay)
A selection: hits, their analogues and other compounds. The true share with any hit is near 2.7%.
ASAP1 inh – inhibitors of human ASAP1 ArfGAP activity | actives 0.19% (n = 360,000) | Q9ULH1 | ASAP1-stimulated ARF1 GTP hydrolysis, GDP FP detection | inhibition, % at 16.5 µM; in the data active = inhibition above about 25%
Target sequence (Q9ULH1 325-724 limits assumed): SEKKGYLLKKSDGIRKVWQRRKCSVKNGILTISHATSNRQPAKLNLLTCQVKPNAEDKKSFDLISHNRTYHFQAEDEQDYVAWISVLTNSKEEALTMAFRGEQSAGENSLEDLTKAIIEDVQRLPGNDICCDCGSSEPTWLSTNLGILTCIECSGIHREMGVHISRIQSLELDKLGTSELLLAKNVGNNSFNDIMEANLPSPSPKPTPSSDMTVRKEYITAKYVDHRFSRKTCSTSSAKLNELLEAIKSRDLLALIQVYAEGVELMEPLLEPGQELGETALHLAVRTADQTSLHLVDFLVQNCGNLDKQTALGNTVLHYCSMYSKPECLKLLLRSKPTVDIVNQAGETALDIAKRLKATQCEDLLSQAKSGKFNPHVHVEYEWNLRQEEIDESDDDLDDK
sPLA2-III inh – Inhibits HGIII-sPLA2 liposome hydrolysis, primary screen. actives 0.56% (n = 370,000). QFRET BODIPY PC-A2 liposome hydrolysis, fluorescence. Q9NZ20. inhibition, % at 12.2 µM;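 active = inhibition above mean plus 3 SD of compounds lying within the high and low control bounds, cut at about 19% in these data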
MsrA inh – inhibits bovine methionine sulfoxide reductase A; inhibition, % at 15.5 µM; purified bovine MsrA, absorbance read-out; AID 651718; actives 0.75% (n = 360,000); in the data active = inhibition above about 4.5%
bovine MsrA act – bovine methionine sulfoxide reductase A activation | actives 0.3% (n = 360,000) | purified bovine MsrA, absorbance read-out | activation, % at 10.6 µM | AID 602163; in the data active = activation above about 7.5%
Rev-erbA mod – modulators of human Rev-erb alpha DNA binding; activity, % at 10 µM; Rev-erbα–FITC-DNA binding, fluorescence polarization, 90 min; actives 0.79% (n = 370,000);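 active = activity above about 14%, limit read from the data; passing the limit was not always enough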
ARFGAP1 inh – rat ARFGAP1 inhibition; Arfgap1-stimulated ARF1 GTP hydrolysis, GDP FP detection; inhibition, % at 16.5 µM; actives 0.26% (n = 360,000); Q62848;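 active = inhibition above a per-plate limit, mean inhibition of low control wells plus 3 SD, cut at about 25% in these data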
Target sequence (Q62848 1-136 limits assumed): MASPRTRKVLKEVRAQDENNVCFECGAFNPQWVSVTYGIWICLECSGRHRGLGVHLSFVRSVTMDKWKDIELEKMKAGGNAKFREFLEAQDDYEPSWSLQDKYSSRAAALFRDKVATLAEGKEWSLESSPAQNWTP
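Material: rat Arfgap1 GAP domain (His6, aa 1-136), purified enzyme. Also added: human ARF1(Δ1-17)-GTP substrate. Compound dosing: 16.5 µM single point, 1.26% DMSO. Timing: enzyme reaction 120 min at 25 °C after 20 min preincubation. Signal: GDP detection by fluorescence polarization. Read-out basis: percent inhibition of GAP-stimulated GDP formation, scaled between DMSO and no-Arfgap1 medians.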
NR1D1 mod conf – Rev-erb alpha (human) modulation, hit confirmation; AID 1259319; actives 61% (n = 3,000); shares compounds with Rev-erbA mod; activation, % at 25 µM; Rev-erb alpha FITC-DNA binding, fluorescence polarization, 90 min;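 active = activation at or above a set limit, or at least 3 SD above the negative control mean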
RORg DNA counter – affects RORgamma DNA binding in a Rev-erb alpha counter-screen | shares compounds with Rev-erbA mod | purified RORgamma protein-FITC-DNA binding, fluorescence polarization | IC50, µM | actives 8% (n = 910) | AID 1259320;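 active = Compounds whose fitted half-maximal concentration for disrupting protein-DNA binding is below 10 micromolar; the record names Rev-erb in its text, so the target is in doubt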
Each line names hits and unclear results; the compound was inactive in the other large screens (follow-up assays come after a bar, where shown).

CCOc1ccc(-n2c(SCC(=O)c3ccccc3Cl)nnc2-c2ccncc2)cc1	none (no result: ASAP1 inh, MsrA inh, bovine MsrA act, ARFGAP1 inh)
O=C(CSC1=Nc2ccccc2C2CC=NN12)Nc1ccc(F)c(F)c1F (stereo not drawn)	Rev-erbA mod 18 | NR1D1 mod conf inactive
O=c1ccc(-c2ccc(S(=O)(=O)N3CCN(c4cccc(Cl)c4)CC3)o2)n[nH]1	Rev-erbA mod 76 | NR1D1 mod conf 86 | RORg DNA counter inactive
CN(C)c1nc(C#N)nc(N2CCOCC2)n1	none
O=c1c2sc3nc(N4CCOCC4)c4c(c3c2ncn1-c1ccccc1)CCCC4	none
COc1cc(/C=C(\C#N)c2nc3ccccc3o2)ccc1O	Rev-erbA mod 42.7 | NR1D1 mod conf 59.7 | RORg DNA counter inactive
CN1C2=C(C#N)C(c3ccccc3)(C(F)(F)F)NC(=O)N2c2ccccc21 (stereo not drawn)	none
CN(C)C=Nc1nc2c(Br)ccc(Br)c2cc1C(=O)NCC(C)(C)C	Rev-erbA mod 23 (no result: ASAP1 inh, MsrA inh, bovine MsrA act, ARFGAP1 inh) | NR1D1 mod conf 40 | RORg DNA counter inactive
COc1ccc2c(c1)oc(=O)c1c3ccccc3[nH]c21	Rev-erbA mod 75 | NR1D1 mod conf 62 | RORg DNA counter inactive
CCCCn1nnnc1C(c1cccc2ccccc12)N1CCN(C/C=C/c2ccccc2)CC1 (stereo not drawn)	none
C=CCOc1ccc(C=CC(=O)c2c(O)c(OC)c(OC)c(OC)c2OC)cc1	none
Cc1coc2cc3oc(=O)c(Cc4ccccc4)c(C)c3cc12	Rev-erbA mod 32 | NR1D1 mod conf 43 | RORg DNA counter inactive
COC(=O)Nc1nc(-c2ccccc2)c(C(=O)c2ccc(Cl)cc2)s1	Rev-erbA mod 30 | NR1D1 mod conf 31
CC(=O)O[C@@H]1C[C@@]2(C)[C@@H](CC[C@H]2[C@@H](C)/C=C\CC(C)C)C2=C[C@@H](O)[C@@]3(O)C[C@@H](O)[C@H](O)C[C@]3(CO)[C@]21O	none
O=C(CSc1nnc(SCc2ccc(Cl)cc2)s1)N/N=C/c1ccc(Cl)cc1Cl	none
COc1ccc(CNC(=O)c2cc3ccccc3oc2=O)cc1	none
Cn1nc(C(=O)Nc2ccc(Br)cc2)cc1C(=O)Nc1ccc(Br)cc1	Rev-erbA mod 13.3 | NR1D1 mod conf inactive
Cc1cc2c(s1)c1cnn(Cc3ccccc3F)c(=O)c1n2C	Rev-erbA mod 33 | NR1D1 mod conf 18
CC(C)CNC(=O)C1(C)CCCCCN1Cc1ccccc1-c1ccccc1 (stereo not drawn)	Rev-erbA mod 20 | NR1D1 mod conf inactive
CCOc1ccc(CCNC(=O)c2cc3ccsc3n2C)cc1OCC	none (no result: ASAP1 inh, MsrA inh, bovine MsrA act, ARFGAP1 inh)
COc1ccc(N/C=C2\C(=O)c3c(sc(C)c3C)N(C)S2(=O)=O)cc1	Rev-erbA mod 78 | NR1D1 mod conf inactive
O=C(CCNC(=O)c1ccccc1Cl)Nc1ccc(Br)c(C(F)(F)F)c1	none
COc1cc(N=Nc2ccc(C)cc2S(N)(=O)=O)c(C)cc1N	Rev-erbA mod 24.8 | NR1D1 mod conf 20.9
CCN(CC)c1ccc(/C=C(/C#N)c2nc3ccccc3[nH]2)c(OC(C)C)c1	Rev-erbA mod 39.1 | NR1D1 mod conf 46.0 | RORg DNA counter inactive
CNC(=S)N/N=C/c1c(C(=O)OC)cnn1-c1ccc(Cl)cc1	none (no result: ASAP1 inh, MsrA inh, bovine MsrA act, ARFGAP1 inh)
COc1cc(C(=O)NCc2ccc(-c3nc4ccccc4s3)cc2)cc(OC)c1OC	Rev-erbA mod 38.3 | NR1D1 mod conf 32.5 | RORg DNA counter inactive
CN(CCO)c1ccc(C=NNc2ccc([N+](=O)[O-])cc2S(=O)(=O)Nc2ccccc2C(=O)O)cc1	Rev-erbA mod 21 | NR1D1 mod conf inactive
Nc1ccc(CC(N)c2csc(Nc3cc(Oc4ccccc4)ncn3)n2)cc1 (stereo not drawn)	none
CCC(=O)N1CCCC(C)(C(=O)Nc2ccc3scnc3c2)C1 (stereo not drawn)	Rev-erbA mod 19 | NR1D1 mod conf inactive
C[C@H]1CN([C@@H](C)CO)C(=O)CCCn2nncc2CO[C@@H]1CN(C)C(=O)c1ccc(N2CCN(C)CC2)cc1	none
COc1ccc(NC(=O)NNC(=O)c2cc(C3CC3)nc3ccccc23)c(OC)c1	none
COc1ccc(/C=C2/CN(Cc3ccc(OC)cc3OC)C3=NC(c4ccc5ccccc5c4)CC(=O)N32)cc1 (stereo not drawn)	none (no result: ASAP1 inh, MsrA inh, bovine MsrA act, ARFGAP1 inh)
Cn1nc2c3ccccc3n(Cc3ccccc3)c2nc1=S	Rev-erbA mod 30.4 | NR1D1 mod conf 23.4
Cc1cc(NC(=O)c2cccc(C(=O)Nc3cc(C)on3)n2)no1	Rev-erbA mod 21.5 | NR1D1 mod conf 16.5
COc1ccc(-c2nc(N)ncc2Oc2ccccc2Br)c(O)c1	Rev-erbA mod 103.6 | NR1D1 mod conf 80.5 | RORg DNA counter inactive
O=C(Nc1ccc(F)c(Cl)c1)c1cc(C2CCCCN2C(=O)c2ccc3c(c2)CCO3)on1 (stereo not drawn)	none
O=C(OCc1cc2ccccc2[nH]c1=O)c1cccs1	Rev-erbA mod 27 | NR1D1 mod conf 24
COC(=O)[C@H](CC(C)C)N(CCc1cn(Cc2ccc(C)cc2)nn1)S(=O)(=O)c1ccc(F)cc1Br	none (no result: ASAP1 inh, MsrA inh, bovine MsrA act, ARFGAP1 inh)
CC(C)C(NC(=O)[C@H](Cc1ccc(O)cc1)NC(=O)OC(C)(C)C)P(=O)(O)OC(Cc1ccccc1)C(=O)O (stereo partly drawn)	none (no result: ASAP1 inh, MsrA inh, bovine MsrA act, ARFGAP1 inh)
Cc1ccc(N2CC(C(=O)Nc3ccc(S(=O)(=O)Nc4nccs4)cc3)CC2=O)cc1C (stereo not drawn)	none
COc1cc(OC)cc(-c2c(-c3cccs3)c3cc(-c4ccc(N(C)C)nc4)ccc3n2C)c1	Rev-erbA mod 24 | NR1D1 mod conf inactive
COC(=O)[C@@H](C)NC(=O)C(Cc1ccc2c(c1)OCO2)NC(C)=O (stereo partly drawn)	none (no result: ASAP1 inh, MsrA inh, bovine MsrA act, ARFGAP1 inh)
O=c1ccc(-c2ccc(S(=O)(=O)N3CCN(c4ccccc4)CC3)o2)n[nH]1	Rev-erbA mod 120 | NR1D1 mod conf 62 | RORg DNA counter inactive
C[n+]1ccc(/C=C/c2c[nH]c3ccc(F)cc23)cc1	Rev-erbA mod 125 | NR1D1 mod conf 90 | RORg DNA counter inactive
COc1ccc(OC)c(NC(=O)c2[nH]c(C)c(C(C)=O)c2C)c1	Rev-erbA mod 31 | NR1D1 mod conf 22
C[C@H]1COc2cc(Br)ccc2S(=O)(=O)N1Cc1cn(Cc2ccccc2)nn1	none (no result: ASAP1 inh, MsrA inh, bovine MsrA act, ARFGAP1 inh)
COCCCNC(=O)c1ccc(Cn2c(=O)c3ccccc3n(CC(=O)NCCc3ccc(OC)c(OC)c3)c2=O)cc1	none
Cc1cc(NC(=O)c2c(Cl)cccc2Cl)no1	none
N#Cc1cccc(OC[C@@H](O)CN2CCC(C(O)(c3ccccc3)c3ccccc3)CC2)c1	none (no result: ASAP1 inh, MsrA inh, bovine MsrA act, ARFGAP1 inh)
CCOC(=O)C1=CCN(S(=O)(=O)c2cccc(Cl)c2)C1c1cccc(C)c1 (stereo not drawn)	Rev-erbA mod 18 | NR1D1 mod conf inactive
COc1ccccc1CCNC(=O)c1cnn2c(C(F)F)cc(C)nc12	none
CN(/N=C/c1ccc2c(c1)OCO2)c1nc(N2CCOCC2)nc(N2CCOCC2)n1	none
